Reference: ChEMBL document CHEMBL1138216, “Design and synthesis of novel derivatives of the muscarinic agonist tetra(ethylene glycol)(3-methoxy-1,2,5-thiadiazol-4-yl) [3-(1-methyl-1,2,5,6-tetrahydropyrid-3-yl)-1,2,5-thiadiazol-4-yl] ether (CDD-0304): effects of structural modifications on the binding and activity at muscarinic receptor …” (J Med Chem, 2006)
The source made the active and inactive calls. No cut-off for these calls is given here.

Molecular target: T1, Muscarinic acetylcholine receptor M4 (Homo sapiens, UniProt P08173)
T1 sequence (P08173 whole entry): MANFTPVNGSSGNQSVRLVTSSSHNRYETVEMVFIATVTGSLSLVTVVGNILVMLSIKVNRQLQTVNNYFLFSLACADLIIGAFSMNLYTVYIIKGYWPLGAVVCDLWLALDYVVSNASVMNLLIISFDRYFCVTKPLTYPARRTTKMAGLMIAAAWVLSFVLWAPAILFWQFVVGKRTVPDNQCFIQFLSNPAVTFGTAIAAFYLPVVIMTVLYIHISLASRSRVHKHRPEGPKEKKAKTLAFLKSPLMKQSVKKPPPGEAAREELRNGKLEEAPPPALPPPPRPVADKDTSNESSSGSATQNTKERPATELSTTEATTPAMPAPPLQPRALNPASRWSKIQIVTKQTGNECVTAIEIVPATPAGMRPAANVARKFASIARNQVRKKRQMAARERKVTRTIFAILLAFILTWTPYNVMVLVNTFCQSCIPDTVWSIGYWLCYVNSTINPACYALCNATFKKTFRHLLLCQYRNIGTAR
Experiment: Activity at human M4 receptor assessed as inhibition of forskolin-stimulated cAMP accumulation
Type: functional
Settings: not given

| SMILES | IC50 |
| --- | --- |
| COc1nsc(OCCCOCCCOCCCOc2nsnc2C2=CCCN(C)C2)n1 | 6310 nM |
| COc1nsnc1OCCOCCOCCOCCOCCOc1nsnc1C1=CCCN(C)C1 | 398 nM |
| COc1nsnc1OCCOCCOCCOc1nsnc1C1=CCCN(C)C1 | 7940 nM |
| CN1CCC=C(c2nsnc2OCCOCCOCCOCCO)C1 | 25100 nM |

Molecular target: T2, Muscarinic acetylcholine receptor M1 (Homo sapiens) (UniProt P11229)
T2 sequence (whole entry): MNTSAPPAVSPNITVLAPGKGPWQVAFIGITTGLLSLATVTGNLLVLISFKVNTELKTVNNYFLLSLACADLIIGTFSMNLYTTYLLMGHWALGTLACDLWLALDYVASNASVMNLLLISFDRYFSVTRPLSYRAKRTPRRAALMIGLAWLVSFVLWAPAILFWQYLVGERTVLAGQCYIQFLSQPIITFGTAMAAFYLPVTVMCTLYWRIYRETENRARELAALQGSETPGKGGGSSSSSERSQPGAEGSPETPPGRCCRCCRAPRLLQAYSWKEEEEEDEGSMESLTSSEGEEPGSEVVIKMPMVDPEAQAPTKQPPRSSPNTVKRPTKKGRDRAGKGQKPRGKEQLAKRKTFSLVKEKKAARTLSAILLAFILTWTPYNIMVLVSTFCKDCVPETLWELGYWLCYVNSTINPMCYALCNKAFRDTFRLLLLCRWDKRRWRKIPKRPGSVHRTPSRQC
Experiment: Agonist activity at human M1 receptor expressed in A9 L cells assessed as stimulation of phosphoinositide hydrolysis relative to carbachol
Type: functional, cell-based
Settings: L929
Procedure, shortened: (§1)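 A9 L cells stably expressing the receptor, seeded 24 h, labelled overnight with 10 µCi/mL [3H]inositol in inositol-free DMEM; ligands in HBSS with 10 mM LiCl, 20 mM HEPES, 37 °C, 1 h; formic acid extraction, inositol phosphates counted by SPA beads.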

| SMILES | Smax |
| --- | --- |
| COc1nsc(OCCCOCCCOCCCOc2nsnc2C2=CCCN(C)C2)n1 | 27% |
| COc1nsnc1OCCOCCOCCOCCOCCOc1nsnc1C1=CCCN(C)C1 | 28% |
| COc1nsnc1OCCOCCOCCOc1nsnc1C1=CCCN(C)C1 | 13% |
| CN1CCC=C(c2nsnc2OCCOCCOCCOCCO)C1 | 7.9% |

Molecular target: T3, Muscarinic acetylcholine receptor M3 (Homo sapiens, UniProt P20309)
Experiment: Antagonist activity at human M3 receptor assessed as inhibition of carbachol […]
Settings: read-out: pA2 (converted)
Target sequence in this assay (P20309 whole entry): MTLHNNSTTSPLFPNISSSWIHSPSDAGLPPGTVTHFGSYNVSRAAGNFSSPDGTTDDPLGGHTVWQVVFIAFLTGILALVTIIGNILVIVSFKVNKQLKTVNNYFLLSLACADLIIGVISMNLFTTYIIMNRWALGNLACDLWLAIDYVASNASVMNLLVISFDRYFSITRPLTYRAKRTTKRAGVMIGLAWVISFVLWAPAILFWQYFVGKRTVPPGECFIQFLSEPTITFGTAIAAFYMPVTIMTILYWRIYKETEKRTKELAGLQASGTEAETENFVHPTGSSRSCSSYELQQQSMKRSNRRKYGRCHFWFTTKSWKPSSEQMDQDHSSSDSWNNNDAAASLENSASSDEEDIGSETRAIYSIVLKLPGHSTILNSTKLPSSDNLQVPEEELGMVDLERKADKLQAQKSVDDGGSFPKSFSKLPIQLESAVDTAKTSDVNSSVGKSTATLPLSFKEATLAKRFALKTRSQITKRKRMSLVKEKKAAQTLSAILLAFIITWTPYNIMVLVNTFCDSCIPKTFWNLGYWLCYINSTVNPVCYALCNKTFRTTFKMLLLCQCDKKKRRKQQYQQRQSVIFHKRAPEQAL

| SMILES | Kb |
| --- | --- |
| COc1nsnc1OCCOCCOCCOCCOCCOc1nsnc1C1=CCCN(C)C1 | 63.1 nM |

Molecular target: T4, Muscarinic acetylcholine receptor M1 (Homo sapiens, UniProt P11229)
T4 sequence (P11229 whole entry): T2 sequence (whole entry)
Experiment: Inhibition of [3H](R)-QNB binding to human M1 receptor expressed in A9 L cells
Type: cell-based, A9L
Settings: not given

| SMILES | Ki |
| --- | --- |
| COc1nsc(OCCCOCCCOCCCOc2nsnc2C2=CCCN(C)C2)n1 | 63.1 nM |
| COc1nsnc1OCCOCCOCCOCCOCCOc1nsnc1C1=CCCN(C)C1 | 398 nM |
| COc1nsnc1OCCOCCOCCOc1nsnc1C1=CCCN(C)C1 | 316 nM |
| CN1CCC=C(c2nsnc2OCCOCCOCCOCCO)C1 | 1000 nM |

Molecular target: T5, Muscarinic acetylcholine receptor M5 (Homo sapiens, UniProt P08912)
T5 sequence (P08912 whole entry): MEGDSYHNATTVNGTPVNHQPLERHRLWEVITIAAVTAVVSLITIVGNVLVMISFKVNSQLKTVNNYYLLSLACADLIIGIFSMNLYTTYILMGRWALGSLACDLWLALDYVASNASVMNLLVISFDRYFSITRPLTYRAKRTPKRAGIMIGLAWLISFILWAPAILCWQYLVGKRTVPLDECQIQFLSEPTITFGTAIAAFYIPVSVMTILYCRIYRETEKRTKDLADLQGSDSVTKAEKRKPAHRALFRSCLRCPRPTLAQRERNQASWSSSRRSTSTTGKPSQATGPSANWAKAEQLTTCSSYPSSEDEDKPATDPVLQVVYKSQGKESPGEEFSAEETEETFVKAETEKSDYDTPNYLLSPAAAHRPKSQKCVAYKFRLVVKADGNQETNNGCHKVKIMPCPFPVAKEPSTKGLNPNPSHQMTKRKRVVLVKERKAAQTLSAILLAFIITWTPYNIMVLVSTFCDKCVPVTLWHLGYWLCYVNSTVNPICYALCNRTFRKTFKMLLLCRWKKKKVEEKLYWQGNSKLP
Experiment: Inhibition of [3H](R)-QNB binding to human M5 receptor expressed in A9 L cells
Type: cell-based, A9L
Settings: not given
Procedure, shortened: (§2)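 Membranes from A9 L cells expressing the receptor; 0.1 nM [3H]-(R)-QNB with 14 concentrations of test ligand (0.01 nM to 3 mM) in 25 mM sodium phosphate pH 7.4, 5 mM MgCl2, 2 h room temperature; nonspecific binding with 1000-fold excess unlabeled (R)-QNB.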

| SMILES | Ki |
| --- | --- |
| COc1nsc(OCCCOCCCOCCCOc2nsnc2C2=CCCN(C)C2)n1 | 251 nM |
| COc1nsnc1OCCOCCOCCOCCOCCOc1nsnc1C1=CCCN(C)C1 | 100 nM |
| COc1nsnc1OCCOCCOCCOc1nsnc1C1=CCCN(C)C1 | 631 nM |
| CN1CCC=C(c2nsnc2OCCOCCOCCOCCO)C1 | 3980 nM |

Molecular target: T6, Muscarinic acetylcholine receptor M5 (Homo sapiens) (UniProt P08912)
T6 sequence (whole entry): T5 sequence (P08912 whole entry)
Experiment: Agonist activity at human M5 receptor expressed in A9 L cells assessed as stimulation of phosphoinositide hydrolysis relative to carbachol
Type: functional, cell-based
Settings: L929
Procedure, shortened: as §1

| SMILES | Activity | Smax |
| --- | --- | --- |
| COc1nsc(OCCCOCCCOCCCOc2nsnc2C2=CCCN(C)C2)n1 | inactive | – |
| CN1CCC=C(c2nsnc2OCCOCCOCCOCCO)C1 | – | 7.4% |

Molecular target: T3, Muscarinic acetylcholine receptor M3
Experiment: Inhibition of [3H](R)-QNB binding to human M3 receptor expressed in A9 L cells
Type: cell-based, A9L
Settings: not given
Target sequence in this assay (P20309 whole entry): as the sequence (P20309 whole entry) above

| SMILES | Ki |
| --- | --- |
| COc1nsc(OCCCOCCCOCCCOc2nsnc2C2=CCCN(C)C2)n1 | 200 nM |
| COc1nsnc1OCCOCCOCCOCCOCCOc1nsnc1C1=CCCN(C)C1 | 1580 nM |
| COc1nsnc1OCCOCCOCCOc1nsnc1C1=CCCN(C)C1 | 251 nM |
| CN1CCC=C(c2nsnc2OCCOCCOCCOCCO)C1 | 316 nM |

Molecular target: T7, Muscarinic acetylcholine receptor M2 (Homo sapiens) (UniProt P08172)
T7 sequence (whole entry): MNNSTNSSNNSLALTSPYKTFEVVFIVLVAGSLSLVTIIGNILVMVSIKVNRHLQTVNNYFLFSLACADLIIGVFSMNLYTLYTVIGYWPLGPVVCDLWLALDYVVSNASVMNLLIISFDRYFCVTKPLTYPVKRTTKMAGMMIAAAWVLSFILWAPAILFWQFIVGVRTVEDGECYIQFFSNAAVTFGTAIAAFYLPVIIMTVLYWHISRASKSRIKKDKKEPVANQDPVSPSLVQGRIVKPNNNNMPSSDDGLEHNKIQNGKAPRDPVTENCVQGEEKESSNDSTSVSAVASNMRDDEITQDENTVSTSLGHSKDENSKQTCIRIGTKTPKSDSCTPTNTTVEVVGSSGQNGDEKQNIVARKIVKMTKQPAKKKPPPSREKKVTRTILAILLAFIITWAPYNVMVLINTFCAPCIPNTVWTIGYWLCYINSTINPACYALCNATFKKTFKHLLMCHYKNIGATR
Experiment: Activity at human M2 receptor assessed as inhibition of forskolin-stimulated cAMP accumulation relative to carbachol
Type: functional
Settings: not given

| SMILES | Imax |
| --- | --- |
| COc1nsc(OCCCOCCCOCCCOc2nsnc2C2=CCCN(C)C2)n1 | inactive |
| COc1nsnc1OCCOCCOCCOCCOCCOc1nsnc1C1=CCCN(C)C1 | 98% |
| COc1nsnc1OCCOCCOCCOc1nsnc1C1=CCCN(C)C1 | 110% |
| CN1CCC=C(c2nsnc2OCCOCCOCCOCCO)C1 | 86% |

Molecular target: T4, Muscarinic acetylcholine receptor M1
Experiment: Agonist activity at human M1 receptor expressed in A9 L cells assessed as stimulation of phosphoinositide hydrolysis
Type: functional, cell-based, L929
Settings: not given

| SMILES | EC50 |
| --- | --- |
| COc1nsc(OCCCOCCCOCCCOc2nsnc2C2=CCCN(C)C2)n1 | 501 nM |
| COc1nsnc1OCCOCCOCCOCCOCCOc1nsnc1C1=CCCN(C)C1 | 251 nM |
| COc1nsnc1OCCOCCOCCOc1nsnc1C1=CCCN(C)C1 | 794 nM |
| CN1CCC=C(c2nsnc2OCCOCCOCCOCCO)C1 | 794 nM |

Molecular target: T6, Muscarinic acetylcholine receptor M5 (Homo sapiens)
Experiment: Agonist activity at human M5 receptor expressed in A9 L cells assessed as stimulation of phosphoinositide hydrolysis at 100 uM relative to carbachol
Type: functional, cell-based
Settings: L929

| SMILES | Smax |
| --- | --- |
| COc1nsnc1OCCOCCOCCOCCOCCOc1nsnc1C1=CCCN(C)C1 | 0.95% |
| COc1nsnc1OCCOCCOCCOc1nsnc1C1=CCCN(C)C1 | 1.3% |

Molecular target: T8, Muscarinic acetylcholine receptor M2 (Homo sapiens, UniProt P08172)
T8 sequence (P08172 whole entry): T7 sequence (whole entry)
Experiment: Inhibition of [3H](R)-QNB binding to human M2 receptor expressed in A9 L cells
Type: cell-based, A9L
Settings: not given
Procedure, shortened: as §2

| SMILES | Ki |
| --- | --- |
| COc1nsc(OCCCOCCCOCCCOc2nsnc2C2=CCCN(C)C2)n1 | 63.1 nM |
| COc1nsnc1OCCOCCOCCOCCOCCOc1nsnc1C1=CCCN(C)C1 | 2.51 nM |
| COc1nsnc1OCCOCCOCCOc1nsnc1C1=CCCN(C)C1 | 39.8 nM |
| CN1CCC=C(c2nsnc2OCCOCCOCCOCCO)C1 | 316 nM |

Molecular target: T1, Muscarinic acetylcholine receptor M4
Experiment: Inhibition of [3H](R)-QNB binding to human M4 receptor expressed in A9 L cells
Type: cell-based, A9L
Settings: not given
Procedure, shortened: as §2

| SMILES | Ki |
| --- | --- |
| COc1nsc(OCCCOCCCOCCCOc2nsnc2C2=CCCN(C)C2)n1 | 158 nM |
| COc1nsnc1OCCOCCOCCOCCOCCOc1nsnc1C1=CCCN(C)C1 | 12.6 nM |
| COc1nsnc1OCCOCCOCCOc1nsnc1C1=CCCN(C)C1 | 79.4 nM |
| CN1CCC=C(c2nsnc2OCCOCCOCCOCCO)C1 | 794 nM |

Molecular target: T8, Muscarinic acetylcholine receptor M2
Experiment: Activity at human M2 receptor assessed as inhibition of forskolin-stimulated cAMP accumulation
Type: functional
Settings: not given

| SMILES | IC50 |
| --- | --- |
| COc1nsnc1OCCOCCOCCOCCOCCOc1nsnc1C1=CCCN(C)C1 | 398 nM |
| COc1nsnc1OCCOCCOCCOc1nsnc1C1=CCCN(C)C1 | 3160 nM |
| CN1CCC=C(c2nsnc2OCCOCCOCCOCCO)C1 | 7.94 nM |

Molecular target: T3, Muscarinic acetylcholine receptor M3
Experiment: Agonist activity at human M3 receptor expressed in A9 L cells assessed as stimulation of phosphoinositide hydrolysis relative to carbachol
Type: functional, cell-based
Settings: L929
Procedure, shortened: as §1
Target sequence in this assay (P20309 whole entry, looked up): as the sequence (P20309 whole entry) above

| SMILES | Activity |
| --- | --- |
| COc1nsc(OCCCOCCCOCCCOc2nsnc2C2=CCCN(C)C2)n1 | inactive |
| COc1nsnc1OCCOCCOCCOCCOCCOc1nsnc1C1=CCCN(C)C1 | inactive |
| COc1nsnc1OCCOCCOCCOc1nsnc1C1=CCCN(C)C1 | inactive |
| CN1CCC=C(c2nsnc2OCCOCCOCCOCCO)C1 | inactive |

Molecular target: T9, Muscarinic acetylcholine receptor M4 (Homo sapiens) (UniProt P08173)
T9 sequence (whole entry): T1 sequence (P08173 whole entry)
Experiment: Activity at human M4 receptor assessed as inhibition of forskolin-stimulated cAMP accumulation relative to carbachol
Type: functional
Settings: not given

| SMILES | Imax |
| --- | --- |
| COc1nsc(OCCCOCCCOCCCOc2nsnc2C2=CCCN(C)C2)n1 | 130% |
| COc1nsnc1OCCOCCOCCOCCOCCOc1nsnc1C1=CCCN(C)C1 | 37% |
| COc1nsnc1OCCOCCOCCOc1nsnc1C1=CCCN(C)C1 | 100% |
| CN1CCC=C(c2nsnc2OCCOCCOCCOCCO)C1 | 110% |
